Assay results published in paper PMC8733272 (iScience, 2021).
Positions count from the first letter of the chain named. “Also recorded” adds a separate entry of the source.

Columns and labels:
[1] = target: T1, WT-Parkin (substrate His-Miro1 186-591) (Homo sapiens, UniProt O60260); experiment: Miro1 ubiquitination assay by Western blot; assay type: biochemical; settings: His-Miro1 (186-591) substrate
T1 sequence (O60260 1-465): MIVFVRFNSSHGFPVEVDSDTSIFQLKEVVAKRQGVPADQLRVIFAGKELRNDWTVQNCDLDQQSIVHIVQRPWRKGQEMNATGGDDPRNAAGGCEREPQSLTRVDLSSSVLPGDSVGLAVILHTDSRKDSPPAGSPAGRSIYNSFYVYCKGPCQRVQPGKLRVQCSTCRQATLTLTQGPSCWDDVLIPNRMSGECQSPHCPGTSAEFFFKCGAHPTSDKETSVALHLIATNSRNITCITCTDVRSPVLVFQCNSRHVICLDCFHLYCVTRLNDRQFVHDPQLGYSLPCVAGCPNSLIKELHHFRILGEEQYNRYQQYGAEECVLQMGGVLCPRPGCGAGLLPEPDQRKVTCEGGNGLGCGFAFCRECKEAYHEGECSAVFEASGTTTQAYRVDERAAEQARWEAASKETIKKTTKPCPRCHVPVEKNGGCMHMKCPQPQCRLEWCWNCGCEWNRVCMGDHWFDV
Method in brief: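 Run as the TR-FRET reaction with untagged WT-Parkin. Test compound was pre-incubated 30 min with E1, E2, Parkin and His-Miro1 186-591 (250 nM final); the 2X mix held 40 nM E1, 800 nM E2 and 100 nM Parkin. After 20 min the reaction was stopped in SDS sample buffer, then run on 4–12% bis-tris SDS-PAGE, PVDF transfer and IR-dye secondary imaging.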

pParkin = target: T2, pParkin (Homo sapiens, UniProt O60260); experiment: TR-FRET autoubiquitination assay with phospho-Parkin without pUb; assay type: biochemical; settings: TR-FRET ratio, no pUb
T2 sequence (O60260 1-465): T1 sequence (O60260 1-465)

WT-Parkin = target: T3, WT-Parkin (Homo sapiens, UniProt O60260); experiment: Parkin autoubiquitination by Western blot; assay type: biochemical; settings: 5 min reaction at 37°C
T3 sequence (O60260 1-465): T1 sequence (O60260 1-465)
Method in brief: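 Untagged WT-Parkin was pre-incubated 30 min at 37°C with E1, E2 and test compound; the 2X mix held 40 nM E1, 800 nM E2 and 100 nM Parkin. Then 2X substrate mix was added (760 nM fluorescein-Ub, 50 μM ubiquitin, 10 μM pUb, 2 mM ATP) in HEPES pH 7.4 buffer with 1% DMSO, in 40 μL. Stopped after 5 min with SDS sample buffer; polyubiquitin smears were read by Western blot.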

[2] = target: T4, N-terminally tagged W403A-Parkin (Homo sapiens, UniProt O60260, W403A); experiment: In vitro ubiquitin vinyl sulfone; assay type: biochemical; settings: 3 μM pUb, 1 h
T4 sequence (O60260 1-465 W403A): T1 sequence (O60260 1-465) with W403A
Method in brief: (§1)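 Tagged Parkin (WT or W403A), 2 μM, incubated with 10 μM Ub-VS and 3 μM pUb. Test compound at 0, 0.09, 0.27, 0.8, 2.5, 7.4, 22.2, 66.7 and 200 μM. Buffer: 50 mM HEPES, 150 mM NaCl, 1 mM TCEP, pH 8.0. Final DMSO 2% (v/v).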

[3] = target: Human MDR1 efflux transporter (MDCK-MDR1 cells) (Homo sapiens, UniProt P08183); experiment: MDCK-MDR1 bidirectional permeability / efflux; assay type: in vitro ADME; settings: average of inward and outward permeability
Method in brief: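 MDCK-MDR1 cells were seeded at 0.28×10^6 cells/mL on the apical side of transwell inserts and grown 7 days, with two media changes. Monolayers were rinsed in HBSS/1% HEPES pH 7.4. 1 μM test compound was added to the donor side (A>B and B>A); receivers held buffer with 1% BSA. Plates were shaken 2 h at 37°C. Donor was sampled at 0 and 120 min, receiver at 2 h, and quenched with acetonitrile plus internal standard for LC-MS/MS. Post-assay TEER had to exceed 430 ohm∗cm2. Papp = (dQ/dt)(1/C0)(1/A); ER = Papp B>A / Papp A>B.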

[4] = target: T5, N-terminally tagged C431S-Parkin (Homo sapiens, UniProt O60260, C431S); experiment: In vitro ubiquitin vinyl sulfone; assay type: biochemical; settings: 200 μM compound, range of pUb concentrations
T5 sequence (O60260 1-465 C431S): T1 sequence (O60260 1-465) with C431S

[5] = test system: GFP-Parkin expressing HeLa cells; experiment: Parkin translocation assay; assay type: cell-based
Method in brief: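 HeLa cells stably expressing GFP-Parkin (lentiviral, blasticidin-selected, FACS-sorted for matched GFP) were seeded at 1.6×10^4 cells/well and recovered 24 h. Nuclei were Hoechst-stained 30 min. Cells were pre-treated 1 h with test compound, then given 20 μM CCCP. Live imaging every 10 min for 3 h at 20x, 37°C, 5% CO2, with 9 fields in each of 4 replicate wells.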

[6] = test system: SH-SY5Y cells expressing the MitoQC construct; experiment: MitoQC mitophagy assay; assay type: cell-based; settings: 1 h pre-incubation, Antimycin + Oligomycin
Method in brief: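 SH-SY5Y cells carrying MitoQC were seeded at 1.6×10^4 cells/well on attachment factor and recovered 72 h. Cells were pre-treated 1 h with test compound, then given 5 μM Antimycin + 10 μM Oligomycin or DMSO for 8 h unless stated otherwise. Fixed in 2% PFA on ice 30 min, DAPI-stained, and imaged at 64x (25 fields, 4 replicate wells). mCherry puncta (mitolysosomes) were counted.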

[7] = target: T6, N-terminally tagged WT-Parkin (Homo sapiens, UniProt O60260); experiment: In vitro ubiquitin vinyl sulfone; assay type: biochemical; settings: 3 μM pUb, 2 h
T6 sequence (O60260 1-465): T1 sequence (O60260 1-465)
Method in brief: as §1

Sequence of Human MDR1 efflux transporter (MDCK-MDR1 cells) (P08183 whole entry): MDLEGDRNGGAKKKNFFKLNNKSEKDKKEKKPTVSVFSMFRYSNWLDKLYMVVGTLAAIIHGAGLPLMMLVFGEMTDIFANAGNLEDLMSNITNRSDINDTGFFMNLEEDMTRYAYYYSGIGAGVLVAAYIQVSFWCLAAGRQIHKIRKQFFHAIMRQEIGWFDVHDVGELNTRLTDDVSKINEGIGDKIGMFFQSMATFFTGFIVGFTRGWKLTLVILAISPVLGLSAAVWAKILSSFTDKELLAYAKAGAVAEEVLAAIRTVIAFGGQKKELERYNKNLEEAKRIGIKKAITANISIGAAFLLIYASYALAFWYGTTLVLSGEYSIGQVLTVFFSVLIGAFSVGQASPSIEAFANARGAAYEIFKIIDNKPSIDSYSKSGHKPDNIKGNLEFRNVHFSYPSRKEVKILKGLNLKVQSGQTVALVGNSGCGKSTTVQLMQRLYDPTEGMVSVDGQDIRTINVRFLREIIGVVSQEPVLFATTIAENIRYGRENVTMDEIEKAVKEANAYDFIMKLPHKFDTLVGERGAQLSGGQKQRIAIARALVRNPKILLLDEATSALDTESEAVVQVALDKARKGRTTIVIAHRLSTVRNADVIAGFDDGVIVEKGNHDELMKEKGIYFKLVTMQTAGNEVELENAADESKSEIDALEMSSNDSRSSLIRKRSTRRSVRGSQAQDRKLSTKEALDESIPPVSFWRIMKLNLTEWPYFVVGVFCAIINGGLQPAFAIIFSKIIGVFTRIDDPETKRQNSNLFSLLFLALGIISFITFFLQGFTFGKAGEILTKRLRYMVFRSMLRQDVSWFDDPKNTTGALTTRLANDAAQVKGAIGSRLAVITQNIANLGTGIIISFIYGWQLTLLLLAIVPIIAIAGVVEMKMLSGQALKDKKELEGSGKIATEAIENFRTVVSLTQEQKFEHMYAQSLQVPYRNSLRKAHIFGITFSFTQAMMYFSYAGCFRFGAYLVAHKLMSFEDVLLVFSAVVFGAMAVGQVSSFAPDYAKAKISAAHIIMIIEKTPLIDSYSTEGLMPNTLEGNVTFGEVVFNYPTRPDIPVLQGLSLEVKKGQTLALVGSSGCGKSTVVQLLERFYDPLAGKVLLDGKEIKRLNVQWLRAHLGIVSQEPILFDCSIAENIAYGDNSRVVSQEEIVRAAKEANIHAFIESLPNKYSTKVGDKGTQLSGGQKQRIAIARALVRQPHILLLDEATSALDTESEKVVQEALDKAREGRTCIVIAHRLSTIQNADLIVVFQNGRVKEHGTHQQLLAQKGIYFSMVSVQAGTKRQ

CO[C@H](C(=O)N1Cc2c(-c3ccc(C(=O)N4CCCc5ccccc54)cc3)cnn2C[C@H]1C(C)C)c1cnn(C)c1 (single isomer, unassigned) [BIO-2007817]
Miro1 ubiquitination by Western blot [1]: able to induce the appearance of monoubiquitinated forms of Miro1
activation of phospho-Parkin in the absence of pUb (pParkin): can act as an agonist for activated phospho-Parkin even in the absence of pUb
Parkin autoubiquitination by Western blot (WT-Parkin): stimulated Parkin autoubiquitination as measured by Western blots in a concentration-dependent manner
Ub-VS charging of W403A-Parkin [2]: further stimulated exposure of the active-site C431
MDR1-MDCK avg (average of Papp AB/BA) [3]: 19.8 ×10⁻⁶ cm/s
Ub-VS charging of C431S-Parkin [4]: not responsive; also recorded: no activity
effect on Parkin translocation rate in the presence of valspodar ([5]; HeLa cells with and without valspodar (MDR1 inhibitor)): No change in Parkin translocation rate
effect on rate of Parkin translocation to mitochondria ([5]; eGFP-WT-Parkin HeLa, 1 h pretreatment, then CCCP): did not significantly change the rate of translocation of Parkin; also recorded: not able to promote Parkin translocation to depolarized mitochondria in HeLa cells
effect on mitophagy, MitoQC [6]: nor promote mitophagy in MitoQC SH-SY5Y cell lines
Ub-VS charging of WT-Parkin ([7]; no E1, E2 or ATP): induced the appearance of slower-migrating Parkin species in a concentration-dependent manner
concentration above which maximal efficacy is approached in Ub-VS charging ([7]; WT-Parkin): above 20 μM
